Laboratory results from ChEMBL document CHEMBL2016546, “Synthesis, characterization, molecular docking and cytotoxic activity of novel plumbagin hydrazones against breast cancer cells” (Bioorg Med Chem Lett, 2012).
Active and inactive are the calls of the source. The rule behind the calls is not given here.

Columns and labels:
[1] = target: Transcription factor p65 (Homo sapiens) (UniProt Q04206); assay: Inhibition of NFkappaB p65 subunit expression in human MDA-MB-231 cells at 1.5 uM after 48 hrs by Western blot analysis; format: cell-based
Procedure, shortened: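 MDA-MB-231 cells were exposed to compounds for 48 h, with a vehicle-treated control. NF-κB p65 subunit levels were detected by Western blot, using β-actin as the protein loading control.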

[2] = Partition coefficient, log P pf the compound; format: physicochemical; settings: octanol/water
MDA-MB-231 = assay: Antiproliferative activity against ER-negative human MDA-MB-231 cells after 48 hrs by MTT assay; settings: MDA-MB-231, 48 h
MDA-MB-468 = assay: Antiproliferative activity against ER-negative human MDA-MB-468 cells after 48 hrs by MTT assay; format: functional, cell-based; settings: MDA-MB-468, 48 h
Procedure, shortened: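 MDA-MB-468 cells plated at 3 × 10³/well in medium containing 10% fetal calf serum, penicillin (50 U/mL) and streptomycin, at 37 °C under 5% CO₂. DMSO-dissolved compounds were added 24 h post-seeding and exposure lasted 48 h. MTT (0.5 mg/mL) was applied for 2 h at 37 °C, then DMSO for 30 min at room temperature. Eight wells per treatment, at least three independent repeats.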

MCF7 = assay: Antiproliferative activity against ER-positive human MCF7 cells after 48 hrs by MTT assay; settings: MCF7, 48 h

Chain of Transcription factor p65 (Homo sapiens) (Q04206 whole entry): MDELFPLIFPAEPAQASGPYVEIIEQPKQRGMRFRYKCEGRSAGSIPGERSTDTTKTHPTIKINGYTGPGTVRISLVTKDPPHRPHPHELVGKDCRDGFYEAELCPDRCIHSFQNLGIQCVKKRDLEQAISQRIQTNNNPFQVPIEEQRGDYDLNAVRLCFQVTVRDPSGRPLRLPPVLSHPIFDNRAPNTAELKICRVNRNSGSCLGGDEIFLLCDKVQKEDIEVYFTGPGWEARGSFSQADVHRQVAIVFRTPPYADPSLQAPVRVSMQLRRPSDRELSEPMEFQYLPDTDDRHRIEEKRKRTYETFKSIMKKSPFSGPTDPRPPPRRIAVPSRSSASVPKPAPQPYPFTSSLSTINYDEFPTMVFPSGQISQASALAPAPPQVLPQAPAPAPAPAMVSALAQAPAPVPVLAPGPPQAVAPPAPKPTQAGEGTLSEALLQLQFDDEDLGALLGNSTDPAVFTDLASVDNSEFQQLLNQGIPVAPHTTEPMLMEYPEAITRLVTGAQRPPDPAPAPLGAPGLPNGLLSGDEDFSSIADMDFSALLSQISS

Compound	inhibition [1]	logP ([2]; read-out: logP)	IC50 (MDA-MB-231) [nM]	IC50 (MDA-MB-468) [nM]	IC50 (MCF7) [nM]	logP [2]
CC1=C/C(=N\NC(=O)c2cccnc2)c2c(O)cccc2C1=O	Active	3.13	1900	1900	2700	–
CC1=CC(=O)c2c(O)cccc2C1=O [PLUMBAGIN]	Active	–	3500	2500	5500	0.89
CC1=C/C(=N\NC(=O)c2ccncc2)c2c(O)cccc2C1=O	Active	2.86	3300	3300	6200	–

Continued, in another order:

inhibition [1]	logP ([2]; read-out: logP)	IC50 (MDA-MB-231) [nM]	IC50 (MDA-MB-468) [nM]	IC50 (MCF7) [nM]	Compound	logP [2]
Active	4	2100	2000	2800	CC1=C/C(=N\NC(=O)c2ccccc2)c2c(O)cccc2C1=O	–
Active	4.17	3800	2900	5300	CC1=C/C(=N\NC(=O)c2ccccc2O)c2c(O)cccc2C1=O	–
